Assay results as given in ChEMBL document CHEMBL1817593, “C5'-Alkyl Substitution Effects on Digitoxigenin α-l-Glycoside Cancer Cytotoxicity” (ACS Med Chem Lett, 2011).

Assays:
[1] = system: PC-3; experiment: Cytotoxicity against human PC3 cells after 48 hrs by sulforhodamine B assay; format: functional; conditions: PC-3, 48 h
[2] = system: HL-60(TB); experiment: Cytotoxicity against human HL-60(TB) cells after 48 hrs by sulforhodamine B assay; format: functional; conditions: HL-60, 48 h
[3] = system: KM12; experiment: Cytotoxicity against human KM12 cells after 48 hrs by sulforhodamine B assay; format: functional; conditions: KM12, 48 h
[4] = system: OVCAR-3; experiment: Cytotoxicity against human OVCAR3 cells after 48 hrs by sulforhodamine B assay; format: functional; conditions: OVCAR-3, 48 h
[5] = system: CAKI-1; experiment: Cytotoxicity against human Caki1 cells after 48 hrs by sulforhodamine B assay; format: functional; conditions: CAKI-1, 48 h
[6] = system: ACHN; experiment: Cytotoxicity against human ACHN cells after 48 hrs by sulforhodamine B assay; format: functional
[7] = system: BT-549; experiment: Cytotoxicity against human BT549 cells after 48 hrs by sulforhodamine B assay; format: functional; conditions: BT-549, 48 h
[8] = system: UO-31; experiment: Cytotoxicity against human UO31 cells after 48 hrs by sulforhodamine B assay; format: functional; conditions: UO-31, 48 h
[9] = system: NCI-H460; experiment: Growth inhibition of human NCI-H460 cells after 48 hrs by MTT assay; format: functional
How it was run: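 NCI-H460 viability measured by MTT (mitochondrial enzymatic activity) after 48 h exposure at 1 nM to 10 μM. GI50 derived from dose-response curves, with N = 9 and two-way ANOVA. Values are the mean of three independent experiments with duplicate determinations.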

[10] = system: NCI-H460; experiment: Cytotoxicity against human NCI-H460 cells assessed as cell viability after 48 hrs by MTT assay; format: functional; conditions: NCI-H460, 48 h
How it was run: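 NCI-H460 cells were exposed to drug for 48 h, and viability was read by MTT as mitochondrial enzymatic activity. GI50 was derived from dose-response curves (1 nM–10 μM). Values are from three independent experiments with duplicate determinations, given with standard error of the mean.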

[11] = system: NCI-H460; experiment: Cytotoxicity against human NCI-H460 cells assessed as cell death in serum free medium at 10000 nM after 12 hrs by Hoechst 33342/propidium iodide staining based fluorescence microscopy; format: functional
How it was run: (§1)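 NCI-H460 human lung cancer cells exposed 12 h to 10 nM–10 μM drug, including a 50 nM single-concentration test. Nuclei were stained with Hoechst 33342 and necrotic cells with propidium iodide. Apoptotic cells were scored by condensed or fragmented blue nuclei and necrotic cells by red PI staining. Total cell death (apoptosis plus necrosis) was recorded; N = 6.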

[12] = system: MDA-MB-435; experiment: Cytotoxicity against human MDA-MB-435 melanoma cells after 48 hrs by sulforhodamine B assay; format: functional; conditions: MDA-MB-435, 48 h
[13] = system: SF-295; experiment: Cytotoxicity against human SF295 cells after 48 hrs by sulforhodamine B assay; format: functional; conditions: SF-295, 48 h
[14] = system: M14; experiment: Cytotoxicity against human M14 cells after 48 hrs by sulforhodamine B assay; format: functional; conditions: M14, 48 h
[15] = system: A549; experiment: Cytotoxicity against human A549/ATCC cells after 48 hrs by sulforhodamine B assay; format: functional; conditions: A549, 48 h
[16] = system: NCI-H23; experiment: Cytotoxicity against human NCI-H23 cells after 48 hrs by sulforhodamine B assay; format: functional; conditions: NCI-H23, 48 h
[17] = system: EKVX; experiment: Cytotoxicity against human EKVX cells after 48 hrs by sulforhodamine B assay; format: functional
[18] = system: HOP-62; experiment: Cytotoxicity against human HOP62 cells after 48 hrs by sulforhodamine B assay; format: functional; conditions: HOP-62, 48 h
[19] = system: SR; experiment: Cytotoxicity against human SR cells after 48 hrs by sulforhodamine B assay; format: functional
[20] = system: NCI-H460; experiment: Cytotoxicity against human NCI-H460 cells assessed as cell viability at 1000 nM after 48 hrs by MTT assay; format: functional; conditions: NCI-H460, 48 h, read-out: Activity
How it was run: (§2)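 Viability of NCI-H460 cells was measured by MTT (mitochondrial enzymatic activity) after 48 h exposure, within a dose series spanning 1 nM–10 μM. N = 9, analysed by two-way ANOVA.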

[21] = system: NCI-H460; experiment: Cytotoxicity against human NCI-H460 cells assessed as cell viability at 25 nM after 48 hrs by MTT assay; format: functional; conditions: NCI-H460, 48 h, read-out: Activity; how it was run: as §2
[22] = system: T47D; experiment: Cytotoxicity against human T47D cells after 48 hrs by sulforhodamine B assay; format: functional
[23] = system: NCI-H460; experiment: Induction of apoptosis in human NCI-H460 cells in serum free medium after 12 hrs by Hoechst 33342/propidium iodide staining based fluorescence microscopy; format: functional, cell-based; conditions: for IC50: NCI-H460, 12 h
How it was run: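 NCI-H460 cells treated for 12 h at 10 nM to 10 μM. Total cell death (apoptosis plus necrosis) scored by Hoechst 33342/propidium iodide staining, with N = 6 and two-way ANOVA. IC50 obtained by nonlinear regression. Table values are the mean of three independent experiments with duplicate determinations.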

[24] = system: SF-539; experiment: Cytotoxicity against human SF539 cells after 48 hrs by sulforhodamine B assay; format: functional; conditions: SF-539, 48 h
[25] = system: Hs-578T; experiment: Cytotoxicity against human Hs578T cells after 48 hrs by sulforhodamine B assay; format: functional
[26] = system: OVCAR-5; experiment: Cytotoxicity against human OVCAR5 cells after 48 hrs by sulforhodamine B assay; format: functional; conditions: OVCAR-5, 48 h
[27] = system: NCI-H460; experiment: Cytotoxicity against human NCI-H460 cells assessed as cell viability at 50 nM after 48 hrs by MTT assay; format: functional; conditions: NCI-H460, 48 h, read-out: Activity; how it was run: as §2
[28] = system: NCI-H460; experiment: Cytotoxicity against human NCI-H460 cells assessed as cell viability at 10 nM after 48 hrs by MTT assay; format: functional; conditions: NCI-H460, 48 h, read-out: Activity; how it was run: as §2
[29] = system: MCF7; experiment: Cytotoxicity against human MCF7 cells after 48 hrs by sulforhodamine B assay; format: functional; conditions: MCF7, 48 h
[30] = system: NCI-H460; experiment: Cytotoxicity against human NCI-H460 cells assessed as cell viability at 100 nM after 48 hrs by MTT assay; format: functional; conditions: NCI-H460, 48 h, read-out: Activity; how it was run: as §2
[31] = system: A498; experiment: Cytotoxicity against human A498 cells after 48 hrs by sulforhodamine B assay; format: functional; conditions: A498, 48 h
[32] = system: SNB-75; experiment: Cytotoxicity against human SNB75 cells after 48 hrs by sulforhodamine B assay; format: functional; conditions: SNB-75, 48 h
[33] = system: LOX IMVI; experiment: Cytotoxicity against human LOXIMVI cells after 48 hrs by sulforhodamine B assay; format: functional
[34] = system: NCI-H460; experiment: Cytotoxicity against human NCI-H460 cells assessed as cell viability at 500 nM after 48 hrs by MTT assay; format: functional; conditions: NCI-H460, 48 h, read-out: Activity; how it was run: as §2
[35] = system: NCI-H460; experiment: Cytotoxicity against human NCI-H460 cells assessed as cell death in serum free medium at 25 nM after 12 hrs by Hoechst 33342/propidium iodide staining based fluorescence microscopy; format: functional; how it was run: as §1
[36] = system: NCI-H460; experiment: Cytotoxicity against human NCI-H460 cells assessed as cell death in serum free medium at 100 nM after 12 hrs by Hoechst 33342/propidium iodide staining based fluorescence microscopy; format: functional; how it was run: as §1
[37] = system: UACC-62; experiment: Cytotoxicity against human UACC62 cells after 48 hrs by sulforhodamine B assay; format: functional; conditions: UACC-62, 48 h
[38] = system: NCI-H460; experiment: Cytotoxicity against human NCI-H460 cells assessed as cell viability at 1 nM after 48 hrs by MTT assay; format: functional; conditions: NCI-H460, 48 h, read-out: Activity; how it was run: as §2
[39] = system: NCI-H460; experiment: Induction of apoptosis in human NCI-H460 cells in serum free medium at 50 nM after 12 hrs by Hoechst 33342/propidium iodide staining based fluorescence microscopy; format: functional
How it was run: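 NCI-H460 cells exposed to a single 50 nM concentration for 12 h. Cells stained with Hoechst 33342 and propidium iodide. Blue cells with condensed or fragmented nuclei were scored as apoptotic and red, ruptured cells as necrotic. Result given as % apoptotic cell death; N = 6, one-way ANOVA.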

Question: For CC(C)C[C@@H]1O[C@@H](O[C@H]2CC[C@@]3(C)[C@H](CC[C@@H]4[C@@H]3CC[C@]3(C)[C@@H](C5=CC(=O)OC5)CC[C@]43O)C2)CC[C@H]1O, which GI50 [1] is on record?
Answer: 46.3 nM

Question: What about the GI50 [2] of the same compound?
Answer: 18.3 nM

Question: And the GI50 [3]?
Answer: 55.9 nM

Question: What about the GI50 [4] of the same compound?
Answer: 23.5 nM

Question: And the GI50 [5]?
Answer: 24.4 nM

Question: What about the GI50 [6] of the same compound?
Answer: 12.2 nM

Question: And the GI50 [7]?
Answer: 22.5 nM

Question: What about the GI50 [8] of the same compound?
Answer: 27.7 nM

Question: What about the GI50 [9] of the same compound?
Answer: Dose-dependent effect

Question: What about the GI50 ([9]; NCI-H460, 48 h) of the same compound?
Answer: 8 nM

Question: What about the GI50 [10] of the same compound?
Answer: 8.27 nM

Question: What about the Activity [11] of the same compound?
Answer: 100%

Question: And the GI50 [12]?
Answer: 35.1 nM

Question: And the GI50 [13]?
Answer: 24.9 nM

Question: And the GI50 [14]?
Answer: 67.2 nM

Question: And the GI50 [15]?
Answer: 13.4 nM

Question: What about the GI50 [16] of the same compound?
Answer: 25.7 nM

Question: And the GI50 [17]?
Answer: 31.7 nM

Question: What about the GI50 [18] of the same compound?
Answer: 23.1 nM

Question: And the GI50 [19]?
Answer: 23 nM

Question: What about the viability at 1 µM [20] of the same compound?
Answer: 3.64%

Question: What about the viability at 0.025 µM [21] of the same compound?
Answer: 36.6%

Question: What about the GI50 [22] of the same compound?
Answer: 36.2 nM

Question: What about the Activity [23] of the same compound?
Answer: Dose-dependent effect

Question: What about the IC50 [23] of the same compound?
Answer: 458 nM

Question: What about the GI50 [24] of the same compound?
Answer: 23.8 nM

Question: What about the GI50 [25] of the same compound?
Answer: 7.5 nM

Question: What about the GI50 [26] of the same compound?
Answer: 113 nM

Question: And the viability at 0.05 µM [27]?
Answer: 25.1%

Question: What about the viability at 0.01 µM [28] of the same compound?
Answer: 49.2%

Question: What about the GI50 [29] of the same compound?
Answer: 52.8 nM

Question: And the viability at 0.1 µM [30]?
Answer: 18.5%

Question: And the GI50 [31]?
Answer: 27 nM

Question: And the GI50 [32]?
Answer: 85.3 nM

Question: What about the GI50 [33] of the same compound?
Answer: 27.2 nM

Question: And the viability at 0.5 µM [34]?
Answer: 4.88%

Question: And the Activity [35]?
Answer: 12.41%

Question: And the Activity [36]?
Answer: 17.69%

Question: And the GI50 [37]?
Answer: 50.5 nM

Question: And the viability at 0.001 µM [38]?
Answer: 81.8%

Question: What about the Activity [39] of the same compound?
Answer: 9.2821%

Question: Which results are given for CC(C)[C@@H]1O[C@@H](O[C@H]2CC[C@@]3(C)[C@H](CC[C@@H]4[C@@H]3CC[C@]3(C)[C@@H](C5=CC(=O)OC5)CC[C@]43O)C2)CC[C@H]1O?
Answer: GI50 [1]: 61.9 nM; GI50 [2]: 14.3 nM; GI50 [3]: 152 nM; GI50 [4]: 26 nM; GI50 [5]: 20.8 nM; GI50 [6]: 17 nM; GI50 [7]: 20.7 nM; GI50 [8]: 23.4 nM; GI50 [9]: Dose-dependent effect; GI50 ([9]; NCI-H460, 48 h): 8 nM; GI50 [10]: 7.66 nM; Activity [11]: 100%; GI50 [12]: 82.8 nM; GI50 [13]: 28.6 nM; GI50 [14]: 93.4 nM; GI50 [15]: 17.7 nM; GI50 [16]: 29.4 nM; GI50 [17]: 31.9 nM; GI50 [18]: 31.1 nM; GI50 [19]: 37.2 nM; viability at 1 µM [20]: 5.21%; viability at 0.025 µM [21]: 30.1%; GI50 [22]: 95.9 nM; Activity [23]: Dose-dependent effect; IC50 [23]: 533 nM; GI50 [24]: 27.6 nM; GI50 [25]: 13.6 nM; GI50 [26]: 107 nM; viability at 0.05 µM [27]: 22.2%; viability at 0.01 µM [28]: 50.7%; GI50 [29]: 161 nM; viability at 0.1 µM [30]: 12.4%; GI50 [31]: 90.1 nM; GI50 [32]: 92.6 nM; GI50 [33]: 26.9 nM; viability at 0.5 µM [34]: 6.35%; Activity [35]: 12.07%; Activity [36]: 18.89%; GI50 [37]: 119 nM; viability at 0.001 µM [38]: 81.1%; Activity [39]: 11.993%
